Values after ≈ are worked out from the molar mass of the structure shown. Active and inactive are the calls of the source. No cut-off for these calls is given here.
Assays:
[1] = tested on: Homo sapiens; experiment: Suppression of calcium ionophore-stimulated LTB4 production in CAD patient whole blood at 100 mg administered daily during phase 2 study for 12 weeks by ELISA relative to baseline; type: functional
[2] = Inhibition of FLAP in Beagle dog whole blood assessed as reduction in calcium ionophore-stimulated LTB4 production preincubated for 30 mins followed by calcium ionophore stimulation and measured after 20 mins by EIA; type: tissue-based; details: Canis lupus familiaris
[3] = molecular target: Potassium/sodium hyperpolarization-activated cyclic nucleotide-gated channel 4 (Homo sapiens, UniProt Q9Y3Q4); experiment: Inhibition of human HCN4 by Ion-work electrophysiology assay
[4] = molecular target: T1, Arachidonate 5-lipoxygenase-activating protein (Homo sapiens, UniProt P20292); experiment: (§1) Inhibition of FLAP in human whole blood assessed as reduction in calcium ionophore-stimulated LTB4 production preincubated for 30 mins followed by calcium ionophore stimulation and measured after 20 mins by EIA; type: tissue-based
T1 sequence (P20292 whole entry): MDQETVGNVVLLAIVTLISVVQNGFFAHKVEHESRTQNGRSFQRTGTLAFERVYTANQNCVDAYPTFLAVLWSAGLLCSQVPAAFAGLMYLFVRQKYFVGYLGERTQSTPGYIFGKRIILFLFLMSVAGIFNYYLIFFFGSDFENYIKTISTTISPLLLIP

[5] = molecular target: T2, Arachidonate 5-lipoxygenase-activating protein (Homo sapiens) (UniProt P20292); experiment: as §1; type: tissue-based
T2 sequence (whole entry): T1 sequence (P20292 whole entry)

[6] = Protein binding in Sprague-Dawley rat plasma assessed as unbound fraction by LC-MS based equilibrium dialysis analysis; type: ADME, cell-free
[7] = Half-life in po or iv dosed Sprague-Dawley rat; type: ADME, organism-based; details: in vivo
[8] = molecular target: Kv channel-interacting protein 2/Potassium voltage-gated channel subfamily D member 3 (Homo sapiens, UniProt Q9UK17+Q9NS61); experiment: Inhibition of human Kv4.3/KChIP2 by Ion-work electrophysiology assay; type: protein-complex assay
[9] = Selectivity ratio of inhibition of COX-2 in human whole blood to Inhibition of 5-lipoxygenase (unknown origin)
[10] = molecular target: Polyunsaturated fatty acid lipoxygenase ALOX12 (Homo sapiens, UniProt P18054); experiment: Inhibition of 12-lipoxygenase (unknown origin)
[11] = Distribution coefficient between octanol and sodium phosphate buffer, logD of the compound in pH 7.4 buffer by LC-MS/MS-based shake flask method
[12] = Ratio of drug level in blood to plasma in human at 10 uM incubated for 30 mins by LC-MS/MS analysis; type: ADME, cell-free
[13] = Inhibition of phospholipidosis in rat H42EC3 cells assessed as reduction in NBD-PE accumulation by SYTOX orange staining-based high content imaging analysis; type: cell-based
[14] = physchem; details: phosphate buffer, pH 7.4
[15] = molecular target: ATP-binding cassette sub-family C member 2 (Rattus norvegicus, UniProt Q63120); experiment: Inhibition of Sprague-Dawley rat Mrp2 expressed in baculovirus infected Sf21 insect cell vesicles assessed as reduction in CDF uptake by fluorescence assay
[16] = molecular target: Potassium voltage-gated channel subfamily A member 5 (Homo sapiens, UniProt P22460); experiment: Inhibition of human Kv1.5 by Ion-work electrophysiology assay
[17] = molecular target: Voltage-gated inwardly rectifying potassium channel KCNH2 (Homo sapiens, UniProt Q12809); experiment: Inhibition of human ERG by high-throughput electrophysiology assay
[18] = molecular target: Sodium channel protein type 5 subunit alpha (Homo sapiens, UniProt Q14524); experiment: Inhibition of human NaV1.5 by Ion-work electrophysiology assay
[19] = Clearance in po or iv dosed Sprague-Dawley rat; type: ADME, organism-based; details: in vivo
[20] = tested on: HepG2; experiment: Induction of mitochondrial impairment in human HepG2 cells incubated for 24 hrs by CellTiter-Glo Luminescent Cell Viability Assay; type: cell-based; details: hepg2, 24 h
[21] = Apparent permeability across apical to basolateral side in human Caco2 cells; details: Caco-2
[22] = Genotoxicity in Salmonella typhimurium by Ames test; type: toxicity; details: salmonella enterica subsp. enterica serovar typhimurium
Outline: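 Two-strain Salmonella Ames test, with and without metabolic activation by rat liver S9 fraction; applied to amino pyrazole building blocks present in the series.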

[23] = organism: Canis familiaris; experiment: Ex vivo inhibition of FLAP in Beagle dog assessed as reduction in ionophore-stimulated LTB4 production by EIA; type: functional, organism-based; details: Canis lupus familiaris
[24] = Drug absorption in Beagle dog at 0.004 to 0.1 umol/kg, iv or 0.1 to 1 umol/kg, po via gavage measured up to 79 hrs; type: ADME, organism-based, Canis lupus familiaris; details: in vivo
[25] = molecular target: Aryl hydrocarbon receptor (Homo sapiens, UniProt P35869); experiment: Agonist activity at AhR in human HepG2 cells assessed as induction of CYP1A1 activity at 0.001 to 30 uM measured after 24 hrs by immunocytochemistry analysis; type: ADME, cell-based; details: hepg2, 24 h
[26] = Bioavailability in po dosed Sprague-Dawley rat; type: ADME, organism-based; details: in vivo
[27] = molecular target: Polyunsaturated fatty acid 5-lipoxygenase (Homo sapiens, UniProt P09917); experiment: Inhibition of 5-lipoxygenase (unknown origin)
[28] = molecular target: Voltage-dependent T-type calcium channel subunit alpha-1H (Homo sapiens) (UniProt O95180); experiment: Inhibition of human Cav3.2 by Ion-work electrophysiology assay
[29] = molecular target: Bile salt export pump (Homo sapiens, UniProt O95342); experiment: Inhibition of recombinant human BSEP expressed in baculovirus infected Sf21 insect cell vesicles assessed as reduction in NBD-taurocholate uptake by fluorescence assay; type: ADME
[30] = Half-life in Beagle dog at 0.004 to 0.1 umol/kg, iv or 0.1 to 1 umol/kg, po via gavage measured up to 79 hrs; type: ADME, organism-based, Canis lupus familiaris; details: in vivo
[31] = molecular target: Prostaglandin G/H synthase 2 (Homo sapiens, UniProt P35354); experiment: Inhibition of COX-2 in human whole blood assessed as reduction in LPS-stimulated prostaglandin E2 production preincubated for 15 mins followed by LPS stimulation and measured after overnight incubation by EIA; type: tissue-based
[32] = molecular target: Potassium voltage-gated channel subfamily E member 1 (Homo sapiens, UniProt P15382); experiment: Inhibition of human IKs by IonWork electrophysiology method
[33] = molecular target: Prostaglandin G/H synthase 1 (Homo sapiens, UniProt P23219); experiment: Inhibition of COX-1 in human whole blood assessed as reduction in calcium ionophore-stimulated thromboxane B2 production preincubated for 30 mins followed by calcium ionophore stimulation and measured after 20 mins by EIA; type: tissue-based
[34] = Protein binding in human plasma assessed as unbound fraction by LC-MS based equilibrium dialysis analysis; type: ADME, cell-free
[35] = molecular target: T1, Arachidonate 5-lipoxygenase-activating protein; experiment: Inhibition of [3H]MK0591 binding to human FLAP expressed in […] cell membranes measured after 60 to 80 mins by scintillation counting method
[36] = Cytotoxicity against human THLE cells incubated for 24 hrs by MTS assay; type: cell-based
[37] = Metabolic stability in human hepatocytes assessed as parent compound remaining; type: ADME, cell-based, Hepatocyte
[38] = Volume of distribution at steady state in po or iv dosed Sprague-Dawley rat; type: ADME, organism-based; details: in vivo, read-out: Vdss
[39] = molecular target: Polyunsaturated fatty acid lipoxygenase ALOX15 (Homo sapiens, UniProt P16050); experiment: Inhibition of 15-lipoxygenase (unknown origin)
[40] = Oral bioavailability in Beagle dog at 0.1 to 1 umol/kg administered twice daily via gavage for 3 days and measured up to 79 hrs; type: ADME, organism-based, Canis lupus familiaris; details: in vivo
[41] = Volume of distribution in Beagle dog at 0.004 to 0.1 umol/kg, iv or 0.1 to 1 umol/kg, po via gavage measured up to 79 hrs; type: ADME, organism-based, Canis lupus familiaris; details: in vivo
[42] = Intrinsic clearance in cryopreserved human hepatocytes assessed as per million cells at 1 uM measured up to 60 mins by LC-MS/MS analysis; type: ADME, cell-based, Hepatocyte; details: read-out: CLH
[43] = Selectivity ratio of inhibition of COX-1 in human whole blood to Inhibition of 5-lipoxygenase (unknown origin)
[44] = tested on: L5178Y; experiment: Genotoxicity in mouse L5178Y cells by micronucleus Assay; type: toxicity, cell-based
[45] = Clearance in Beagle dog at 0.004 to 0.1 umol/kg, iv or 0.1 to 1 umol/kg, po via gavage measured up to 79 hrs; type: ADME, organism-based, Canis lupus familiaris; details: in vivo
[46] = molecular target: CYP450 (Homo sapiens, UniProt P04798+P05177+P05181+P08684+P10632+P10635+P11509+P11712+P13584+P20813+P20815+P20853+P24462+P24903+P33260+P33261+P51589+P78329+P98187+Q02928+Q08477+Q16678+Q16696+Q5TCH4+Q6VVX0+Q7Z449+Q8TAV3+Q96SQ9+Q9HB55); experiment: Inhibition of CYP450 assessed as maximum reduction in metabolite formation using coumarin based substrate by fluorescence assay; type: ADME, protein assay; details: probe coumarin based substrate
[47] = molecular target: Cytochrome P450 1A2 (Homo sapiens, UniProt P05177); experiment: Inhibition of recombinant human CYP1A2 assessed as maximum reduction in metabolite formation using coumarin based substrate by fluorescence assay; type: ADME
[48] = molecular target: hERG (KCNH2) (Homo sapiens, UniProt Q12809); experiment: Inhibition of human ERG at 10 uM high-throughput electrophysiology assay relative to control
[49] = molecular target: T1, Arachidonate 5-lipoxygenase-activating protein; experiment: (§2) Inhibition of FLAP in human whole blood assessed as reduction in calcium ionophore-stimulated LTB4 production preincubated for 4 hrs followed by calcium ionophore stimulation and measured after 20 mins by EIA; type: tissue-based
[50] = molecular target: T2, Arachidonate 5-lipoxygenase-activating protein (Homo sapiens); experiment: as §2; type: tissue-based

Sequence of Prostaglandin G/H synthase 2 (P35354 whole entry): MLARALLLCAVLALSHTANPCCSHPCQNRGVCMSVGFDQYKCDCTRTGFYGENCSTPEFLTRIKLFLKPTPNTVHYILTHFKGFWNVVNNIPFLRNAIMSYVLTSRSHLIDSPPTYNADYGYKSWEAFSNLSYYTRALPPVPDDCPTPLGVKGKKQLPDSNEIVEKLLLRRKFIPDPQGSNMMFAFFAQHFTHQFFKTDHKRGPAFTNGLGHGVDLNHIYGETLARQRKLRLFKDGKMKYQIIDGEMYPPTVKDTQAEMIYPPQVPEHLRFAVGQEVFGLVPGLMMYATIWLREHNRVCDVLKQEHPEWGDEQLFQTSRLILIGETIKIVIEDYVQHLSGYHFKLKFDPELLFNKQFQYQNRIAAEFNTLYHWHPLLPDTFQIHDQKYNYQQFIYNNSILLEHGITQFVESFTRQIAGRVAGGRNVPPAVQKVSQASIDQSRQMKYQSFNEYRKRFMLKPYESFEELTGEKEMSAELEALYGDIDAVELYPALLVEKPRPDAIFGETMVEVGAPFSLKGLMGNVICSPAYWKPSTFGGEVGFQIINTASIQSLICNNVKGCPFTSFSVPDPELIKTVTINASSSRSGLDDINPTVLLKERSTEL
Sequence of Cytochrome P450 1A2 (P05177 whole entry): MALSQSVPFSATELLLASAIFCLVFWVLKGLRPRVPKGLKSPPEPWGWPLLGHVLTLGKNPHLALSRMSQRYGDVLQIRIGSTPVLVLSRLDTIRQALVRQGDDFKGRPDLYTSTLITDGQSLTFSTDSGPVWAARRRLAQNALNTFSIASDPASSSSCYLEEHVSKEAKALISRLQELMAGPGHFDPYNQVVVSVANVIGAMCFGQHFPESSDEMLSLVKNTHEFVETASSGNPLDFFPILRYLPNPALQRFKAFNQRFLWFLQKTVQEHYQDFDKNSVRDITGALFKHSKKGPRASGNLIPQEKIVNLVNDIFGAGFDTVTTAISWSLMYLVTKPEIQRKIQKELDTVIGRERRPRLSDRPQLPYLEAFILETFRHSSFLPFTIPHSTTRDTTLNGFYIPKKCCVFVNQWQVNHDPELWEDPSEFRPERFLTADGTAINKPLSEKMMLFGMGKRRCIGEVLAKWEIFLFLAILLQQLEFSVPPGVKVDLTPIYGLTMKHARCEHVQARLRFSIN
Sequence of Potassium voltage-gated channel subfamily A member 5 (P22460 whole entry): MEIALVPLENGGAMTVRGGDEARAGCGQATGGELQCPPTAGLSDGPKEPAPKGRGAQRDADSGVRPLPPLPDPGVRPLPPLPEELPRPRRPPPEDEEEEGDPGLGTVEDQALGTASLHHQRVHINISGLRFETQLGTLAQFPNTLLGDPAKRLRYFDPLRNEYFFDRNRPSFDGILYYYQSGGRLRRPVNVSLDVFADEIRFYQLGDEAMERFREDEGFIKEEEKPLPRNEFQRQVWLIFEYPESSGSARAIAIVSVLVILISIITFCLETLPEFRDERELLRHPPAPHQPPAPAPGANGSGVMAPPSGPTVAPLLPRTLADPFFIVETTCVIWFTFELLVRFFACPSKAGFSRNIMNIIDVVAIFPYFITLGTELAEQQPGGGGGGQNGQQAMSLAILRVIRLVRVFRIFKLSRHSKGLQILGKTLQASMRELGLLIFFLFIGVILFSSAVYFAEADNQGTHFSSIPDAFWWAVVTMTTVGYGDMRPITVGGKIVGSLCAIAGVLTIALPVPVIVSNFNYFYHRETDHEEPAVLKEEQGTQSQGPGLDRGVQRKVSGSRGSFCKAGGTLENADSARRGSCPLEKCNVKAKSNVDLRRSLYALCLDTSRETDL
Sequence of Sodium channel protein type 5 subunit alpha (Q14524 whole entry): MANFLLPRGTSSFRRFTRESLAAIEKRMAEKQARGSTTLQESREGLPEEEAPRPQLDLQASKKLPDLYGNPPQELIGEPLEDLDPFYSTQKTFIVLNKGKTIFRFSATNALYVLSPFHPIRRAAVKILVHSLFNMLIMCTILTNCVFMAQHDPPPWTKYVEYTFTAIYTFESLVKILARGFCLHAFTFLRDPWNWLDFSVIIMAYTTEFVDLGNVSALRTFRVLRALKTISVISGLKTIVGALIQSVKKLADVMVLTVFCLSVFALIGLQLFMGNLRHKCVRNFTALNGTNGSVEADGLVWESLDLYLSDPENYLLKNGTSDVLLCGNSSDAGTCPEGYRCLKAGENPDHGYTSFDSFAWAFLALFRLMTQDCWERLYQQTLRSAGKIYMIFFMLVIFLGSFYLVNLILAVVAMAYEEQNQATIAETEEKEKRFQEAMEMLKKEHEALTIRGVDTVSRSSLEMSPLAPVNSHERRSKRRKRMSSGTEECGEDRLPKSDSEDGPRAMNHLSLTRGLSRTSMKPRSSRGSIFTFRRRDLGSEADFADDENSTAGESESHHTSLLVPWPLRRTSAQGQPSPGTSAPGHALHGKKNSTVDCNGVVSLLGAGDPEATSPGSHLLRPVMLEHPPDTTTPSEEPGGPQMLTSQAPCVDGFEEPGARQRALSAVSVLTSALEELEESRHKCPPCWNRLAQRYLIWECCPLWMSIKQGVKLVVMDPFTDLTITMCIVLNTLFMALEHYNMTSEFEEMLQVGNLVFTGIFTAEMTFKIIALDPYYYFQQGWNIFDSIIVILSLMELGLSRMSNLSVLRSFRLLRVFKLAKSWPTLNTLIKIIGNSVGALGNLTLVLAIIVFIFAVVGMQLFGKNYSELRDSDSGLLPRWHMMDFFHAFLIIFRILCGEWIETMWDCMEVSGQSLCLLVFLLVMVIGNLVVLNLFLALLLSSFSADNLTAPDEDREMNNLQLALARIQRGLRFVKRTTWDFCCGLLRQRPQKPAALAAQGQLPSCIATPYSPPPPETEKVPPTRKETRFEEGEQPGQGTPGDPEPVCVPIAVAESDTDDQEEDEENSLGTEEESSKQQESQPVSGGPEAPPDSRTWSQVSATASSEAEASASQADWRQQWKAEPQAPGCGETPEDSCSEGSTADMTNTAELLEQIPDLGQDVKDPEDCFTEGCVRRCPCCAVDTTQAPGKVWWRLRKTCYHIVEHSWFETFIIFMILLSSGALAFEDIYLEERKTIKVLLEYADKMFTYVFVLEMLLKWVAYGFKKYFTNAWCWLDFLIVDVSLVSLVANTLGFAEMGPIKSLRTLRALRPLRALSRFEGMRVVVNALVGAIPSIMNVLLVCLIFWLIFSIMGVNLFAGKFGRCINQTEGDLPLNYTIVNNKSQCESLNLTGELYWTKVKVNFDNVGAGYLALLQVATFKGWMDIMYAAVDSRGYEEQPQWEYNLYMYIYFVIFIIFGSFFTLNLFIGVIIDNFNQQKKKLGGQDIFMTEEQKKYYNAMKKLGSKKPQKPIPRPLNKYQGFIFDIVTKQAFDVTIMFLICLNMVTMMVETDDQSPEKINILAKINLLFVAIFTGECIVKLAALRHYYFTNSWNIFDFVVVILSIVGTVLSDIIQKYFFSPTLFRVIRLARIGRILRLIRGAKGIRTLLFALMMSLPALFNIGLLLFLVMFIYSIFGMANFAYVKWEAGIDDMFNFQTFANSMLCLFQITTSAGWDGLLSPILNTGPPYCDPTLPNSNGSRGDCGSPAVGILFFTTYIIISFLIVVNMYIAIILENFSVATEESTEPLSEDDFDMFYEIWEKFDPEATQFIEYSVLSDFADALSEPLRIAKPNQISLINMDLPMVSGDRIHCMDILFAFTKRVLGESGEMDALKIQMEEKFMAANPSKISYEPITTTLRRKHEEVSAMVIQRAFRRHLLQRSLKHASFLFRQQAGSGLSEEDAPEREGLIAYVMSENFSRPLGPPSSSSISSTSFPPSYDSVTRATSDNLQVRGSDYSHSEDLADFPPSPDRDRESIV
Sequence of Potassium/sodium hyperpolarization-activated cyclic nucleotide-gated channel 4 (Q9Y3Q4 whole entry): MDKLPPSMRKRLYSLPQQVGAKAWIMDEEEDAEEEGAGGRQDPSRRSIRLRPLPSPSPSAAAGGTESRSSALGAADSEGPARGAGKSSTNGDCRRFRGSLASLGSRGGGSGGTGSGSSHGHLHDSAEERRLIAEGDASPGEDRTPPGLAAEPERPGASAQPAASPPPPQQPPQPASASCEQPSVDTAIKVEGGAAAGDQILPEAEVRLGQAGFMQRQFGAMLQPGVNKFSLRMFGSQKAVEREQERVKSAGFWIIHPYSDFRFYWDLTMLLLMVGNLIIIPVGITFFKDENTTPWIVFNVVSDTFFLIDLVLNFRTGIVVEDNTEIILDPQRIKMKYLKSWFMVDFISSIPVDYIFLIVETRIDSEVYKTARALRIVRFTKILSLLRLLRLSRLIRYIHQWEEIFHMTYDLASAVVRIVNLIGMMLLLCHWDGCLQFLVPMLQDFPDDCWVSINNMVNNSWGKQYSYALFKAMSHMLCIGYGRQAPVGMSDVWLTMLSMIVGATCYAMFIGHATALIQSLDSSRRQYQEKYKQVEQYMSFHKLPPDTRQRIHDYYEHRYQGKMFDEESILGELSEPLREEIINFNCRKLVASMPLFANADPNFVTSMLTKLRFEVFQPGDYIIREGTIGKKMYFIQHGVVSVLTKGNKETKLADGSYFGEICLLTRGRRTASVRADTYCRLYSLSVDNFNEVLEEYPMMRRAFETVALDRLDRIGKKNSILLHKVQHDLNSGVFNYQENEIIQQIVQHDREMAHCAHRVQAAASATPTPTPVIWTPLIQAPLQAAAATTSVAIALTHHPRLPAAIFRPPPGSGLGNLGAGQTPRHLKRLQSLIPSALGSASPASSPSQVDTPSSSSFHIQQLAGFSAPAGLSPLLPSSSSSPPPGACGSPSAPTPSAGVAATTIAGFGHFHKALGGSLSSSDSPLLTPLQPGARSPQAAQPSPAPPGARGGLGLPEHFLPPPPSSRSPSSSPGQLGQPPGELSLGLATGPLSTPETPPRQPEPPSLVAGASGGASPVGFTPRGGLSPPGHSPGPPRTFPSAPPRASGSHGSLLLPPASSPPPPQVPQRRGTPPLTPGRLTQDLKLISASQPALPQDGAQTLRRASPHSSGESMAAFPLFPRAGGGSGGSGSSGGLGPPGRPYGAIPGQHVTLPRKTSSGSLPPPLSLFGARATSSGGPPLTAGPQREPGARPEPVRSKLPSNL

C[C@H](C#Cc1ccc(Cc2ccc(F)cc2)s1)N(O)C(N)=O [ATRELEUTON]
inhibition (INH) [1]: 80%

Cc1cc(-c2ccc(C(=O)[C@@H]3CCCC[C@H]3C(=O)Nc3cn(C)nc3C)cc2)n[nH]1
IC50 [2]: 28 nM
inhibition (INH) [3]: Not Active
IC50 [4]: 63.1 nM
fpIC50 [5]: 8.1
fraction unbound [6]: 0.043
half-life [7]: 270 min
inhibition (INH) [8]: Not Active
Selectivity ratio [9]: >= 100
inhibition (INH) [10]: Not Active
logD [11]: 3
blood plasma ratio at 0.5 h, 10 µM [12]: 0.74
EC50 [13]: 32 µM
solubility at 24 h [14]: 225 µM (≈ 91.2 µg/mL)
inhibition (INH) [15]: Not Active
inhibition (INH) [16]: Not Active
IC50 [17]: > 100 µM
inhibition (INH) [18]: Not Active
clearance [19]: 6 mL/min/kg
Activity [20]: Non-Toxic
Papp A→B [21]: 20 ×10⁻⁶ cm/s
Activity [22]: Non-Toxic
IC50 [23]: 34 nM
inhibition [23]: Dose-dependent effect
ka [24]: 5.3 h⁻¹
Activity [25]: Not Active
bioavailability [26]: 47%
inhibition (INH) [27]: Not Active
inhibition [28]: inactive
IC50 [29]: 120 µM
half-life [30]: 204 min
inhibition (INH) [31]: Not Active
inhibition (INH) [32]: Not Active
inhibition (INH) [33]: Not Active
fraction unbound [34]: 0.11
IC50 [35]: 63.1 nM
Activity [36]: Non-Toxic
Stability [37]: 72%
Vd [38]: 0.83 L/kg
inhibition (INH) [39]: Not Active
bioavailability [40]: 51%
Vd [41]: 0.98 L/kg
hepatocyte CLint at 1 µM [42]: 4 µL/min/1e6 cells
Selectivity ratio [43]: >= 100
Activity [44]: Non-Toxic
clearance [45]: 3.33 mL/min/kg
IC50 [46]: > 25.1 µM

CC(C)(O)CNC(=O)c1cnc(NC(=O)[C@@H]2CCCC[C@H]2C(=O)c2ccc(-c3cc[nH]n3)cc2)cn1 (racemic)
logD [11]: 3.2
solubility at 24 h [14]: 111 µM (≈ 54.5 µg/mL)
IC50 [47]: 10 µM
Papp A→B [21]: 3 ×10⁻⁶ cm/s
inhibition at 10 µM [48]: 22%
IC50 [35]: 15.8 nM
IC50 [49]: 100 nM
fpIC50 [50]: 8.3
hepatocyte CLint at 1 µM [42]: 4 µL/min/1e6 cells

Source: ChEMBL document CHEMBL4350955, “Novel Chemical Series of 5-Lipoxygenase-Activating Protein Inhibitors for Treatment of Coronary Artery Disease” (J Med Chem, 2019)
